Assay results reported in ChEMBL document CHEMBL1949567, “Novel synthesis and biological evaluation of enigmols as therapeutic agents for treating prostate cancer” (ACS Med Chem Lett, 2011).
pIC50: −log10 of the molar value. Calls of active or inactive are those of the source. No cut-off for these calls is given here.

Key:
Mus musculus [1] = test: Toxicity in androgen insensitive human PC3 cells xenografted nude mouse model assessed as body weight change administered at 10 mg/kg, po once daily administered from day 16 after implantation; format: organism-based, PC-3; design: dose 10 mg/kg, route oral; settings: in vivo
In short: (§1)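 Nude mice bearing established PC-3 tumors (n = 10) given 10 mg/kg daily by oral gavage from day 16 after implantation, with vehicle controls. Tumor growth and body weight measured over time. Growth rates compared by mixed model for repeated measurements, weights by ANOVA.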

LNCaP [2] = test: Cytotoxicity against human LNCAP cells after 24 hrs by WST-1 assay; format: functional, cell-based
In short: (§2)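 PC-3 (androgen-independent) and LNCaP (androgen-sensitive) prostate cancer cells treated for 24 h. Cytotoxicity read by WST-1 assay. IC50 calculated from the resulting data.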

PC-3 [3] = test: Anticancer activity against androgen insensitive human PC3 cells xenografted nude mouse model assessed as decrease in tumor growth rate administered at 10 mg/kg, po once daily administered from day 16 after implantation; format: functional, organism-based; design: dose 10 mg/kg; in short: as §1
PC-3 [4] = test: Cytotoxicity against human PC3 cells after 24 hrs by WST-1 assay; format: functional, cell-based; settings: PC-3, 24 h; in short: as §2
[5] = Apparent oral clearance in CD-1/Swiss Webster mouse at 10 mg/kg, po by LC/MS/MS analysis; format: ADME, organism-based; design: dose 10 mg/kg, route oral; settings: in vivo
In short: (§3)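 Outbred male Swiss Webster or CD-1 mice, n = 3 per time point, single oral dose of 10 or 30 mg/kg in 10% ethanol/90% olive oil given at 5 mL/kg. Blood drawn from submandibular vein or retro-orbital plexus at set time points. PK parameters calculated from mean plasma concentrations (nM).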

[6] = AUC (0 to infinity) in CD-1/Swiss Webster mouse at 30 mg/kg, po by LC/MS/MS analysis; format: ADME, organism-based; design: time infinity, dose 30 mg/kg, route oral; settings: plasma; in short: as §3
[7] = Apparent volume of distribution during terminal phase in CD-1/Swiss Webster mouse at 10 mg/kg, po by LC/MS/MS analysis; format: ADME, organism-based; design: dose 10 mg/kg, route oral; settings: in vivo, read-out: Vz/F; in short: as §3
[8] = AUC (0 to t) in CD-1/Swiss Webster mouse at 30 mg/kg, po by LC/MS/MS analysis; format: ADME, organism-based; design: dose 30 mg/kg, route oral; settings: plasma; in short: as §3
[9] = AUC (0 to t) in CD-1/Swiss Webster mouse at 10 mg/kg, po by LC/MS/MS analysis; format: ADME, organism-based; design: dose 10 mg/kg, route oral; settings: plasma; in short: as §3
[10] = Cmax in CD-1/Swiss Webster mouse at 10 mg/kg, po by LC/MS/MS analysis; format: ADME, organism-based; design: dose 10 mg/kg, route oral; settings: in vivo; in short: as §3
[11] = Cmax in CD-1/Swiss Webster mouse at 30 mg/kg, po by LC/MS/MS analysis; format: ADME, organism-based; design: dose 30 mg/kg, route oral; settings: in vivo; in short: as §3
[12] = (§4) Apparent volume of distribution during terminal phase in CD-1/Swiss Webster mouse at 30 mg/kg, po by LC/MS/MS analysis; format: ADME, organism-based; design: dose 30 mg/kg, route oral; settings: CD-1/Swiss Webster, in vivo, read-out: Vz/F; in short: as §3
[13] = Half life in CD-1/Swiss Webster mouse at 30 mg/kg, po by LC/MS/MS analysis; format: ADME, organism-based; design: dose 30 mg/kg, route oral; settings: in vivo; in short: as §3
[14] = Half life in CD-1/Swiss Webster mouse at 10 mg/kg, po by LC/MS/MS analysis; format: ADME, organism-based; design: dose 10 mg/kg, route oral; settings: in vivo; in short: as §3
[15] = Apparent oral clearance in CD-1/Swiss Webster mouse at 30 mg/kg, po by LC/MS/MS analysis; format: ADME, organism-based; design: dose 30 mg/kg, route oral; settings: in vivo; in short: as §3
[16] = Tmax in CD-1/Swiss Webster mouse at 30 mg/kg, po by LC/MS/MS analysis; format: ADME, organism-based; design: dose 30 mg/kg, route oral; settings: in vivo; in short: as §3
[17] = Tmax in CD-1/Swiss Webster mouse at 10 mg/kg, po by LC/MS/MS analysis; format: ADME, organism-based; design: dose 10 mg/kg, route oral; settings: in vivo; in short: as §3
[18] = AUC (0 to infinity) in CD-1/Swiss Webster mouse at 10 mg/kg, po by LC/MS/MS analysis; format: ADME, organism-based; design: time infinity, dose 10 mg/kg, route oral; settings: plasma; in short: as §3
PC-3 [19] = test: Anticancer activity against androgen insensitive human PC3 cells xenografted nude mouse model assessed as decrease in tumor growth rate administered at 15 mg/kg, ip administered once in a week on day 22 to day 29 after implantation relative to control; format: functional, organism-based; design: dose 15 mg/kg
In short: (§5)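 Nude mice bearing PC-3 xenografts (n = 15). Daily oral gavage at 10 mg/kg from Day 22 to Day 34 after implantation. Docetaxel 15 mg/kg or vehicle given i.p. on Days 22 and 29, alone or combined with gavage. Tumor growth and body weight followed. Growth analysed by mixed model for repeated measurements, weights by ANOVA.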

PC-3 [20] = test: Anticancer activity against androgen insensitive human PC3 cells xenografted nude mouse model assessed as decrease in tumor growth rate administered at 10 mg/kg, po once daily administered from day 22 to day 34 after implantation relative to control; format: functional, organism-based; design: dose 10 mg/kg; in short: as §5
LNCaP [21] = test: Anticancer activity against androgen sensitive human LNCAP cells xenografted nude mouse model assessed as reduction in tumor growth rate administered at 10 mg/kg, po once daily after day 14 of implantation measured on day 36 relative to control; format: functional, organism-based; design: dose 10 mg/kg
In short: (§6)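 Nude mice bearing palpable subcutaneous LNCaP tumors (n = 10–12 per group). Castration or sham surgery on Day 13 after implantation. Daily oral gavage of 10 mg/kg or vehicle from Day 14. Tumor growth followed over time and body weights monitored. Controls sacrificed Day 36 for tumor burden; some groups continued longer. Growth analysed by mixed model for repeated measurements, weights by ANOVA.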

Mus musculus [22] = test: Toxicity in androgen sensitive human LNCAP cells xenografted nude mouse model assessed as body weight change at 10 mg/kg, po once daily after day 14 of implantation; format: organism-based; design: dose 10 mg/kg, route oral; settings: in vivo; in short: as §6
Mus musculus [23] = test: as §4; format: ADME, organism-based; design: dose 30 mg/kg, route oral; settings: in vivo; in short: as §3
PC-3 [24] = test: Anticancer activity against androgen insensitive human PC3 cells xenografted nude mouse model assessed as decrease in tumor growth rate administered at 10 mg/kg, po once daily administered from day 22 to day 34 after implantation coadministered with docetaxel relative to control; format: functional, organism-based; design: dose 10 mg/kg; in short: as §5
Mus musculus [25] = test: Toxicity in androgen sensitive human LNCAP cells xenografted castrated mouse model assessed as body weight change at 10 mg/kg, po once daily after day 14 of implantation; format: organism-based; design: dose 10 mg/kg, route oral; settings: in vivo; in short: as §6
[26] = Drug uptake in rat prostate tissue at 100 mg/kg, po; format: ADME, organism-based, Prostate gland; design: dose 100 mg/kg, route oral; settings: in vivo, read-out: Drug uptake
LNCaP [27] = test: Anticancer activity in androgen sensitive human LNCAP cells xenografted castrated mouse model assessed as reduction in tumor growth rate administered at 10 mg/kg, po once daily from day 14 after implantation measured on day 38 relative to control; format: functional, organism-based; design: dose 10 mg/kg; in short: as §6
Mus musculus [28] = test: Toxicity in androgen insensitive human PC3 cells xenografted nude mouse model assessed as body weight change administered at 10 mg/kg, po once daily administered from day 22 to day 34 after implantation; format: organism-based, PC-3; design: dose 10 mg/kg, route oral; settings: in vivo; in short: as §5
PC-3 [29] = test: Anticancer activity against androgen insensitive human PC3 cells xenografted nude mouse model assessed as decrease in tumor growth rate administered at 10 mg/kg, po once daily administered from day 16 after implantation

With `CCCCCCCCCCCCC[C@@H](O)C[C@H](O)[C@H](C)N` the Activity (Mus musculus [1]) was 0.3%, the pIC50 (LNCaP [2]) was 5.01 and the Activity (PC-3 [3]) was “Active”. The pIC50 (PC-3 [4]) was 4.99.

In the case of `CCCCCCCCCCCCC[C@H](O)C[C@H](O)[C@H](C)NC`, the CL/F [5] was 83.3 mL/min/kg, the AUC(0-inf) [6] was 17.9 µM·h and the Vd/F [7] was 117 L/kg. The pIC50 (LNCaP [2]) was 4.60, the AUC(0-t) [8] was 13.6 µM·h and the AUC(0-t) [9] was 3.86 µM·h. It also gave a Cmax [10] of 232 nM, a Cmax [11] of 1120 nM and a Vd/F [12] of 90 L/kg. The half-life [13] was 12 h, the half-life [14] was 15 h and the CL/F [15] was 83.3 mL/min/kg. It also gave a Tmax [16] of 2 h, a Tmax [17] of 4 h and a pIC50 (PC-3 [4]) of 4.98. For the same molecule, the AUC(0-inf) [18] was 5.99 µM·h.

With `CC(=O)O[C@@]12CO[C@@H]1C[C@H](O)[C@@]1(C)C(=O)[C@H](O)C3=C(C)[C@@H](OC(=O)[C@H](O)[C@@H](NC(=O)OC(C)(C)C)c4ccccc4)C[C@@](O)([C@@H](OC(=O)c4ccccc4)[C@H]21)C3(C)C` the Activity (PC-3 [19]) was “Active”.

For `CCCCCCCCCCCCC[C@H](O)C[C@@H](O)[C@H](C)N`, the Activity (Mus musculus [1]) was 0.3%, the pIC50 (LNCaP [2]) was 5.30 and the Activity (PC-3 [3]) was “Active”. It also gave a pIC50 (PC-3 [4]) of 5.01.

Work on `CCCCCCCCCCCCC[C@@H](O)C[C@@H](O)[C@H](C)N` yielded a pIC50 (LNCaP [2]) of 4.30 and a pIC50 (PC-3 [4]) of 4.31.

In the case of `CCCCCCCCCCCCC[C@H](O)C[C@H](O)[C@H](C)N` [ENIGMOL], the CL/F [5] was 217 mL/min/kg, the Activity (PC-3 [20]) was “Active” and the Activity (LNCaP [21]) was “Active”. The AUC(0-inf) [6] was 6.96 µM·h, the Vd/F [7] was 211 L/kg and the pIC50 (LNCaP [2]) was 5.01. The AUC(0-t) [8] was 5.96 µM·h, the AUC(0-t) [9] was 1.88 µM·h and the Cmax [10] was 137 nM. It also gave a Cmax [11] of 705 nM, an Activity (Mus musculus [22]) of less than 6% and a Vz/F (Mus musculus [23]) of 107 L/kg. For the same molecule, the half-life [13] was 5 h, the Activity (PC-3 [24]) was “Active” and the Activity (Mus musculus [25]) was less than 6%. For the same molecule, the half-life [14] was 11 h, the CL/F [15] was 233 mL/min/kg and the concentration [26] was 10000 nM. For the same molecule, the Activity (LNCaP [27]) was “Active”, the Tmax [16] was 2 h and the Activity (Mus musculus [28]) was 0.3%. The Activity (PC-3 [29]) was “Active”, the Activity (PC-3 [3]) was “Active” and the Tmax [17] was 2 h. For the same molecule, the pIC50 (PC-3 [4]) was 4.99 and the AUC(0-inf) [18] was 2.54 µM·h.
